# Experimental data as given in ChEMBL document CHEMBL4811219 (Eur J Med Chem, 2021).
# Legend:
# Assay type in all cases: ADME, organism-based
# Conditions in all cases: in vivo
# [1] = Observed AUC (0-7 hrs) in CD-1 mouse at 20 mg/kg, po by LC-MS/MS analysis; design: time < 7 hr, route oral, dose 20 mg/kg
# [2] = Cmax in CD-1 mouse at 10 mg/kg, ip upto 7 hrs by LC-MS/MS analysis; design: route intraperitoneal, dose 10 mg/kg, time <=7
# In short: (§1)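 Female CD-1 mice, single dose of 10 mg/kg i.p. or 20 mg/kg p.o., in 20% DMSO/50% PEG-400/30% PBS. Blood was sampled at 0.5, 2, 4 and 7 h and plasma assayed by LC-MS/MS (ESI positive MRM). Parameters are noncompartmental, mean of N=3.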
# [3] = Observed AUC (0-7 hrs) in CD-1 mouse at 10 mg/kg, ip by LC-MS/MS analysis; design: time < 7 hr, route intraperitoneal, dose 10 mg/kg
# [4] = Cmax in CD-1 mouse at 20 mg/kg, po upto 7 hrs by LC-MS/MS analysis; design: route oral, dose 20 mg/kg, time <=7; in short: as §1
AUC [1] [µM·h],Cmax [2] [µM],AUC [3] [µM·h],Cmax [4] [µM],SMILES
23.3,7,23,7,CC(Sc1nc2nn(C3(C)COC3)cc2c(=O)n1-c1ccccc1)c1ccccc1 (stereo not drawn)
,7.9,19.5,,CC(Sc1nc2nn(C3COC3)cc2c(=O)n1-c1ccccc1)c1ccccc1 (stereo not drawn)
17.4,3.9,7.9,7.3,CC(Sc1nc2c(cnn2C)c(=O)n1-c1ccccc1)c1ccccn1 (stereo not drawn)

# The remaining lines, values behind:
SMILES,AUC [1] [µM·h],Cmax [2] [µM],AUC [3] [µM·h],Cmax [4] [µM]
CC(Sc1nc2nn(C3COC3)cc2c(=O)n1-c1ccccc1)c1ccccn1 (stereo not drawn),,3.3,,3.9
CC(Sc1nc2c(cnn2C)c(=O)n1-c1ccccc1)c1ccccc1 (stereo not drawn),3.9,2.3,4.9,0.8
C[C@@H](Sc1nc2c(cnn2C)c(=O)n1-c1ccccc1)c1ccccc1,,0.3,0.7,
